Measured values pooled from the literature.
Lines come from different studies, so protocols differ. pEC50, pIC50: −log10 of the molar value. Values after ≈ are worked out from the molar mass of the structure shown.
CYP2B6: Cytochrome P450 2B6 (CYP2B6, Homo sapiens, UniProt P20813)

With `CC(C)[C@@H]1NC(=O)[C@@H](CCCCN)NC(=O)[C@H]([C@@H](C)O)NC(=O)[C@@H](CCCN)NC(=O)[C@H](Cc2ccccc2)NC(=O)[C@@H](Cc2ccccc2)NC1=O` the haemolysis was < 10% (haemolysis; human; 100 µM).
For `c1ccc(COc2ccc(Nc3ccc4ncc(OCC5CCNCC5)nc4c3)cc2)cc1`, the pEC50 was < 4.52 (HeLa; cell growth or viability, XTT; 7 days).
For `CSc1ccccc1C(=O)NCCn1cc(C(=O)NCc2cccc(C)n2)c(=O)c2cc3c(cc21)OCO3`, the pIC50 was < 4.00 (CYP2B6; enzyme activity, inhibitor; human, liver microsomes; 20 min, without NADPH, with preincubation).
`Cc1cc(S(=O)(=O)N[C@]2(C)C[C@@H](N3CCN(CC4CCN(c5ccc6c(c5F)n(C)c(=O)n6C5CCC(=O)NC5=O)CC4)CC3)C2)ccc1Nc1ncc(C(F)(F)F)c(N2CCC[C@](C)(O)C2)n1` (some centres unmarked) has a clearance of 62 mL/min/kg (rat, plasma; intravenous, 2 mg/kg).
For `CCCCCCCCCCCCCCCCCC(=O)O`, the CC50 was 90.6 µg/mL (≈ 318 µM) (HeLa; cell growth or viability, MTT; 48 h).
`CSc1ccccc1C(=O)NCCn1cc(C(=O)NCc2cccc(C)n2)c(=O)c2cc3c(cc21)OC(F)(F)O3` gave a pIC50 of < 4.00 (CYP2B6; enzyme activity, inhibitor; human, liver microsomes; 20 min, without NADPH, with preincubation).
For `CC(C)n1ncc2c(C(=O)NCC3(C)CNC3)cc(C3CC3)nc21`, the viability was 99.9% (HeLa; cell growth or viability, neutral red; 0.11 µM).
For `C[C@H]1Oc2cc(cnc2N)-c2c(nn(C)c2C#N)CN(C)C(=O)c2ccc(F)cc21`, the CL/F was 50 mL/min/kg (male Sprague-Dawley rat, plasma; oral, 5 mg/kg, single dose).
With `Cc1cc(S(=O)(=O)NC2CC(N3CCN(CC4CCN(c5ccc(NC6CCC(=O)NC6=O)cc5C)CC4)CC3)C2)ccc1Nc1ncc(C(F)(F)F)c(N2CCC[C@](C)(O)C2)n1` (some centres unmarked) the clearance was 26 mL/min/kg (rat, plasma; intravenous, 2 mg/kg).
The pEC50 of `c1ccc(Oc2ccc(Nc3ccc4ncc(OCC5CCNCC5)nc4c3)cc2)cc1` is reported as 4.68 (HeLa; cell growth or viability, XTT; 7 days).
For `CNS(=O)(=O)c1ccc(Nc2ncc(C(F)(F)F)c(N3CCC(C)(O)CC3)n2)c(C)c1`, the clearance was 52 mL/min/kg (rat, plasma; intravenous, 2 mg/kg).
The haemolysis of `CC(C)[C@@H]1NC(=O)[C@@H](CCCNC(=N)N)NC(=O)[C@H](C)NC(=O)[C@@H](CCCN)NC(=O)[C@H](Cc2ccccc2)NC(=O)[C@@H](Cc2ccccc2)NC1=O` is reported as < 10% (haemolysis; human; 100 µM).
The pIC50 of `OCc1ccc(-c2nn(Cc3ccccc3)c3ccccc23)o1` is reported as 5.29 (CYP2B6; enzyme activity, inhibitor; human, liver microsomes).
`Cc1cc(S(=O)(=O)N[C@H]2CC[C@H](CN3CCN(c4ccc(C5CCC(=O)NC5=O)c(Cl)c4)CC3)CC2)ccc1Nc1ncc(C(F)(F)F)c(N2CCC[C@](C)(O)C2)n1` (some centres unmarked) has a clearance of 15 mL/min/kg (rat, plasma; intravenous, 2 mg/kg).
